Each structure is given as a SMILES string.

What is called inhibition is the drop in the measured response relative to a control, in per cent.

The first test addresses T1, Kallikrein-6 (Homo sapiens, UniProt Q92876). The experiment in a line: Inhibition of KLK6 (unknown origin) assessed as release of AMC fluorescent product using Boc-QAR-AMC as substrate at 10 uM incubated for 30 mins by microplate reader. Put shortly: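 KLK6 (activated with lysylendopeptidase) at 2 nM was preincubated 15 min at 37 °C with compound (10 μM screen, or a range within 0.1–100 μM) or DMSO <2%. Reaction started with Boc-QAR-AMC 100 μM in 50 mM Tris, 1 M citrate, 0.05% Brij-35, pH 7.4. AMC read at ex 360/em 460 nm for 30 min. % inhibition taken from initial rates versus DMSO; IC50 from curve fit; ≥3 independent experiments in duplicate.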
Regarding `COc1ccc(O)c(C(=O)Nc2ccc(CN)cc2)c1`, the inhibition came out at 21.8%.

As for `Cc1cccc(O)c1C(=O)Nc1ccc(CN)cc1`, the inhibition is 7.27%. Still for that read-out and setting: the same measure for `NCc1ccc(NC(=O)c2ccc(C(F)(F)F)cc2O)cc1`: 47%. Take `NCc1ccc(NC(=O)c2cc(Br)ccc2O)cc1`: the inhibition is 30%.

With `NCc1ccc(NC(=O)c2ncccc2O)cc1`, the inhibition came out at 8.86%. On the same count and under the same terms, the same measure for `NCc1ccc(NC(=O)c2ccccc2O)cc1`: 14.8%. For `Cc1cccc(C(=O)Nc2ccc(CN)cc2)c1O`, the inhibition was determined as 20%. Same read-out and setting: under `Cc1ccc(O)c(C(=O)Nc2ccc(CN)cc2)c1` stands 26.5%; under `NCc1ccc(NC(=O)c2ccc3ccccc3c2)cc1`, 19.8%.

Another test has as its target T1, Kallikrein-6. In words: Inhibition of KLK6 (unknown origin) assessed as release of AMC fluorescent product using Boc-QAR-AMC as substrate incubated for 30 mins by microplate reader.
As to `Cl.NCc1ccc(NC(=O)c2c(O)ccc3ccccc23)cc1`, the IC50 result is on record as “Not Active”. Same read-out and setting: the same measure for `Cl.O=C(NC1CCNCC1)c1ccc2ccccc2c1O`: “Not Active”; for `Cl.NCc1ccc(NC(=O)c2ccc(F)cc2O)cc1`: “Not Active”. Consider `Cl.NCc1ccc(NC(=O)c2cc3ccccc3[nH]2)cc1`, for which the IC50 entry is given as “Not Active”. For `CC(C)(C)c1ccc(O)c(CNc2ccc(CN)cc2)c1.Cl`, the IC50 result was “Not Active”. Regarding `NCc1ccc(NC(=O)c2c[nH]c3ccccc3c2=O)cc1`, the IC50 result is on record as “Not Active”.

Source of the values: ChEMBL document CHEMBL4831480, “Identification of First-in-Class Inhibitors of Kallikrein-Related Peptidase 6 That Promote Oligodendrocyte Differentiation” (J Med Chem, 2021).
